# Assay results from ChEMBL document CHEMBL4038323, “Discovery and Kinetic Profiling of 7-Aryl-1,2,4-triazolo[4,3-a]pyridines: Positive Allosteric Modulators of the Metabotropic Glutamate Receptor 2” (J Med Chem, 2017).
# pEC50, pKd, pKi: −log10 of the molar value. The source made the active and inactive calls. No cut-off for these calls is given here.
# Assays:
# [1] = target: T1, Metabotropic glutamate receptor 2 (Homo sapiens, UniProt Q14416); test: Displacement of [3H]JNJ-46281222 from human metabotropic glutamate receptor 2 expressed in CHOK1 cell membranes assessed as association rate constant measured every 30 sec for 120 mins by scintillation proximity assay
# Outline: (§1)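 For the SPA competition association, CHO-K1_hmGlu2 membranes (20 µg) were pre-coupled 30 min to WGA SPA beads, then mixed with 6 nM [3H]JNJ-46281222, competitor and 1 mM glutamate. Counts were read every 30 s for 120 min at 28°C.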
# Target sequence in this assay (Q14416 19-872 limits assumed): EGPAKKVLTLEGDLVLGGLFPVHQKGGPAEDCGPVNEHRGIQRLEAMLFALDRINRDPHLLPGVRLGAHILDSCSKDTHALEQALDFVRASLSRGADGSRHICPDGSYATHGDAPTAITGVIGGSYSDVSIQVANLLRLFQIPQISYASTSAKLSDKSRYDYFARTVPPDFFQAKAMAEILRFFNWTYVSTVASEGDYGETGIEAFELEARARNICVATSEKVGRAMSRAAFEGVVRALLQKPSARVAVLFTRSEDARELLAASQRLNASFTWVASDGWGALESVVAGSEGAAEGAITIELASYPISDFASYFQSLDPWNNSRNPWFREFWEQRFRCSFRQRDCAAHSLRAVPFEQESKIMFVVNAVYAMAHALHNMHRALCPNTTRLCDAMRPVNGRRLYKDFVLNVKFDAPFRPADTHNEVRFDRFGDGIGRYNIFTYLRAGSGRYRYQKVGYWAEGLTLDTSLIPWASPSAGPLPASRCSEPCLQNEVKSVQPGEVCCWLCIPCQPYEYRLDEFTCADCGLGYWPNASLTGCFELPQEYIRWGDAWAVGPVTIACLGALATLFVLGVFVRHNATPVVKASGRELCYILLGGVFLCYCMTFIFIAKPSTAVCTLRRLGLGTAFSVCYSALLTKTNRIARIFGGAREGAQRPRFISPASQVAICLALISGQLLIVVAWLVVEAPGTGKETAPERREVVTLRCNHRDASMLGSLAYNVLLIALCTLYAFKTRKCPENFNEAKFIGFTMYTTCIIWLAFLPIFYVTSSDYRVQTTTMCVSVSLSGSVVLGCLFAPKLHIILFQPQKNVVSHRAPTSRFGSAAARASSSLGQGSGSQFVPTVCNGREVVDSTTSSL
# [2] = target: T1, Metabotropic glutamate receptor 2; test: Displacement of [3H]JNJ-46281222 from human metabotropic glutamate receptor 2 expressed in CHOK1 cell membranes assessed as dissociation rate constant measured every 30 sec for 120 mins by scintillation proximity assay; outline: as §1
# Target sequence in this assay (Q14416 19-872 limits assumed): as above
# [3] = target: T1, Metabotropic glutamate receptor 2; test: Displacement of [3H]JNJ-46281222 from human metabotropic glutamate receptor 2 expressed in CHOK1 cell membranes assessed as residence time measured every 30 sec for 120 mins by scintillation proximity assay; outline: as §1
# Target sequence in this assay (Q14416 19-872 limits assumed): as above
# [4] = target: T1, Metabotropic glutamate receptor 2; test: Binding affinity to human metabotropic glutamate receptor 2 expressed in CHOK1 cell membranes by scintillation proximity assay
# Target sequence in this assay (Q14416 whole entry): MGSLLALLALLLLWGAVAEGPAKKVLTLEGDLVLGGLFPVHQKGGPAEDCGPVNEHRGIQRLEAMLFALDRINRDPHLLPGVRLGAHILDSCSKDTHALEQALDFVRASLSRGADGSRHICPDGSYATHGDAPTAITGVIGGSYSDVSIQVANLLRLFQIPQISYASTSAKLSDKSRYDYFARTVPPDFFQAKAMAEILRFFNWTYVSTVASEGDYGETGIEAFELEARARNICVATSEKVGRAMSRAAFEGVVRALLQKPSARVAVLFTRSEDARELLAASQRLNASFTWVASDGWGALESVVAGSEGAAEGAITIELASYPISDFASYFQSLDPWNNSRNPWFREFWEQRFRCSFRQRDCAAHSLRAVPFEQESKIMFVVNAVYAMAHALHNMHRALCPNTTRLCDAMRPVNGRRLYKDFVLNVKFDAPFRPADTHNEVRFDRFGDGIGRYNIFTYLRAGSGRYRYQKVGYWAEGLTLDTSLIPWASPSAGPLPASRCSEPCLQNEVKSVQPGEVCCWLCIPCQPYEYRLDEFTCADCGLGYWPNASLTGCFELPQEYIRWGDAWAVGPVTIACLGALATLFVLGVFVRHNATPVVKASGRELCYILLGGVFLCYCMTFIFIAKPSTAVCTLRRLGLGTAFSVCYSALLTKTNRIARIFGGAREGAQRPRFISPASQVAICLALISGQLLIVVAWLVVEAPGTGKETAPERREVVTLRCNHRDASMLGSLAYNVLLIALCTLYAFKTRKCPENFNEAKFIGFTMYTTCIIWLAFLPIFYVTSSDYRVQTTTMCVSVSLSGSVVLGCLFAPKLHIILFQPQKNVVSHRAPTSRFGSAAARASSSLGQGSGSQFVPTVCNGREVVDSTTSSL
# [5] = target: T1, Metabotropic glutamate receptor 2; test: Positive allosteric modulation of human metabotropic glutamate receptor 2 expressed in CHOK1 cell membranes assessed as increase in glutamate-induced [35S]GTPgammaS binding preincubated for 30 mins followed by [35S]GTPgammaS addition measured after 30 mins by Topcount scintillation counting method; type: functional
# Target sequence in this assay (Q14416 whole entry): as above
# [6] = target: T1, Metabotropic glutamate receptor 2; test: Displacement of [3H]-JNJ46281222 from human metabotropic glutamate receptor 2 expressed in CHOK1 cell membranes after 60 mins by microbeta counting analysis
# Target sequence in this assay (Q14416 whole entry): as above
# [7] = target: Metabotropic glutamate receptor 1 (Homo sapiens) (UniProt Q13255); test: Agonist activity at human metabotropic glutamate receptor 1 expressed in HEK293 cells assessed as induction of Ca2+ internalization after 1 hr by fluo-4-AM dye based fluorescence assay; type: functional, cell-based
# [8] = target: Metabotropic glutamate receptor 1 (Homo sapiens) (UniProt Q13255); test: Antagonist activity at human metabotropic glutamate receptor 1 expressed in HEK293 cells assessed as inhibition of glutamate-induced Ca2+ internalization after 1 hr by fluo-4-AM dye based fluorescence assay; type: functional, cell-based
# [9] = target: Metabotropic glutamate receptor 3 (Homo sapiens) (UniProt Q14832); test: Agonist activity at human metabotropic glutamate receptor 3 expressed in HEK293 cells assessed as induction of Ca2+ internalization after 1 hr by fluo-4-AM dye based fluorescence assay; type: functional, cell-based
# [10] = target: Metabotropic glutamate receptor 3 (Homo sapiens) (UniProt Q14832); test: Antagonist activity at human metabotropic glutamate receptor 3 expressed in HEK293 cells assessed as inhibition of glutamate-induced Ca2+ internalization after 1 hr by fluo-4-AM dye based fluorescence assay; type: functional, cell-based
# [11] = target: Metabotropic glutamate receptor 5 (Homo sapiens) (UniProt P41594); test: Agonist activity at human metabotropic glutamate receptor 5 expressed in HEK293 cells assessed as induction of Ca2+ internalization after 1 hr by fluo-4-AM dye based fluorescence assay; type: functional, cell-based
# [12] = target: Metabotropic glutamate receptor 5 (Homo sapiens) (UniProt P41594); test: Antagonist activity at human metabotropic glutamate receptor 5 expressed in HEK293 cells assessed as inhibition of glutamate-induced Ca2+ internalization after 1 hr by fluo-4-AM dye based fluorescence assay; type: functional, cell-based
# [13] = target: Metabotropic glutamate receptor 5 (Homo sapiens) (UniProt P41594); test: Positive allosteric modulation of human metabotropic glutamate receptor 5 expressed in HEK293 cells assessed as induction of Ca2+ […] after 1 hr in the presence of glutamate by fluo-4-AM dye based fluorescence assay; type: functional, cell-based
# [14] = target: Metabotropic glutamate receptor 7 (Homo sapiens) (UniProt Q14831); test: Agonist activity at human metabotropic glutamate receptor 7 expressed in HEK293 cells assessed as induction of Ca2+ internalization after 1 hr by fluo-4-AM dye based fluorescence assay; type: functional, cell-based
# [15] = target: Metabotropic glutamate receptor 7 (Homo sapiens) (UniProt Q14831); test: Antagonist activity at human metabotropic glutamate receptor 7 expressed in HEK293 cells assessed as inhibition of glutamate-induced Ca2+ internalization after 1 hr by fluo-4-AM dye based fluorescence assay; type: functional, cell-based
# [16] = target: Metabotropic glutamate receptor 8 (Homo sapiens) (UniProt O00222); test: Agonist activity at human metabotropic glutamate receptor 8 expressed in HEK293 cells assessed as induction of Ca2+ internalization after 1 hr by fluo-4-AM dye based fluorescence assay; type: functional, cell-based
# [17] = target: Metabotropic glutamate receptor 8 (Homo sapiens) (UniProt O00222); test: Antagonist activity at human metabotropic glutamate receptor 8 expressed in HEK293 cells assessed as inhibition of glutamate-induced Ca2+ internalization after 1 hr by fluo-4-AM dye based fluorescence assay; type: functional, cell-based
# [18] = target: Metabotropic glutamate receptor 4 (Homo sapiens) (UniProt Q14833); test: Agonist activity at human metabotropic glutamate receptor 4 assessed as increase in [35S]GTPgammaS binding preincubated for 30 mins followed by [35S]GTPgammaS addition measured after 30 mins by Topcount scintillation counting method; type: functional
# [19] = target: Metabotropic glutamate receptor 4 (Homo sapiens) (UniProt Q14833); test: Antagonist activity at human metabotropic glutamate receptor 4 assessed as inhibition of glutamate-induced [35S]GTPgammaS binding preincubated for 30 mins followed by [35S]GTPgammaS addition measured after 30 mins by Topcount scintillation counting method; type: functional
# [20] = target: Metabotropic glutamate receptor 6 (Rattus norvegicus) (UniProt P35349); test: Agonist activity at rat metabotropic glutamate receptor 6 expressed in CHO cell membranes assessed as increase in [35S]GTPgammaS binding preincubated for 30 mins followed by [35S]GTPgammaS addition measured after 30 mins by Topcount scintillation counting method; type: functional
# [21] = target: Metabotropic glutamate receptor 6 (Rattus norvegicus) (UniProt P35349); test: Antagonist activity at rat metabotropic glutamate receptor 6 expressed in CHO cell membranes assessed as inhibition of glutamate-induced [35S]GTPgammaS binding preincubated for 30 mins followed by [35S]GTPgammaS addition measured after 30 mins by Topcount scintillation counting method; type: functional
# [22] = target: T1, Metabotropic glutamate receptor 2; test: Positive allosteric modulation of human metabotropic glutamate receptor 2 expressed in CHOK1 cells assessed as cellular impedance measured for 20 mins with 15 sec time interval followed by 40 mins with 5 mins time interval and subsequently measured with 15 mins time interval in presence of endogenous glutamate levels by RTCA; type: cell-based
# Outline: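 Whole-cell impedance (Cell Index) in CHO-K1_hmGlu2 cells, 40,000/well, 18 h at 37°C before compound addition. Endogenous glutamate was about 90 µM. […] Three experiments in duplicate.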
# Target sequence in this assay (Q14416 whole entry): as above
# [23] = target: T1, Metabotropic glutamate receptor 2; test: Positive allosteric modulation of human metabotropic glutamate receptor 2 expressed in CHOK1 cells assessed as cellular impedance at 200 nM incubated for 5mins followed by compound washout in presence of endogenous glutamate levels by RTCA; type: cell-based
# Target sequence in this assay (Q14416 19-872 limits assumed): as the sequence (Q14416 19-872 limits assumed) above
# [24] = target: T1, Metabotropic glutamate receptor 2; test: Positive allosteric modulation of human metabotropic glutamate receptor 2 expressed in CHOK1 cells assessed as cellular impedance response by label-free xCELLigence assay
# Target sequence in this assay (Q14416 19-872 limits assumed): as above
# CHO-K1 = test: Effect on cellular impedance in CHOK1 cells up to 1 uM measured for 20 mins with 15 sec time interval followed by 40 mins with 5 mins time interval and subsequently measured with 15 mins time interval by RTCA; type: functional, cell-based; conditions: Cricetulus griseus
# Outline: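 xCELLigence impedance used 40,000 cells/well of wild-type CHO-K1 or CHO-K1_hmGlu2, rested 30 min at room temperature, then 18 h at 37°C, 5% CO2. Cells got 100 nM or 1 µM compound. Reads: every 15 s for 20 min, 5 min for 40 min, then 15 min. Baseline-corrected; three repeats in duplicate.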
# [25] = target: T1, Metabotropic glutamate receptor 2; test: Displacement of [3H]-JNJ46281222 from human metabotropic glutamate receptor 2 expressed in CHOK1 cell membranes after 60 mins by liquid scintillation counting method
# Target sequence in this assay (Q14416 whole entry): as the sequence (Q14416 whole entry) above
# Sequence of Metabotropic glutamate receptor 5 (Homo sapiens) (P41594 21-1212 limits assumed): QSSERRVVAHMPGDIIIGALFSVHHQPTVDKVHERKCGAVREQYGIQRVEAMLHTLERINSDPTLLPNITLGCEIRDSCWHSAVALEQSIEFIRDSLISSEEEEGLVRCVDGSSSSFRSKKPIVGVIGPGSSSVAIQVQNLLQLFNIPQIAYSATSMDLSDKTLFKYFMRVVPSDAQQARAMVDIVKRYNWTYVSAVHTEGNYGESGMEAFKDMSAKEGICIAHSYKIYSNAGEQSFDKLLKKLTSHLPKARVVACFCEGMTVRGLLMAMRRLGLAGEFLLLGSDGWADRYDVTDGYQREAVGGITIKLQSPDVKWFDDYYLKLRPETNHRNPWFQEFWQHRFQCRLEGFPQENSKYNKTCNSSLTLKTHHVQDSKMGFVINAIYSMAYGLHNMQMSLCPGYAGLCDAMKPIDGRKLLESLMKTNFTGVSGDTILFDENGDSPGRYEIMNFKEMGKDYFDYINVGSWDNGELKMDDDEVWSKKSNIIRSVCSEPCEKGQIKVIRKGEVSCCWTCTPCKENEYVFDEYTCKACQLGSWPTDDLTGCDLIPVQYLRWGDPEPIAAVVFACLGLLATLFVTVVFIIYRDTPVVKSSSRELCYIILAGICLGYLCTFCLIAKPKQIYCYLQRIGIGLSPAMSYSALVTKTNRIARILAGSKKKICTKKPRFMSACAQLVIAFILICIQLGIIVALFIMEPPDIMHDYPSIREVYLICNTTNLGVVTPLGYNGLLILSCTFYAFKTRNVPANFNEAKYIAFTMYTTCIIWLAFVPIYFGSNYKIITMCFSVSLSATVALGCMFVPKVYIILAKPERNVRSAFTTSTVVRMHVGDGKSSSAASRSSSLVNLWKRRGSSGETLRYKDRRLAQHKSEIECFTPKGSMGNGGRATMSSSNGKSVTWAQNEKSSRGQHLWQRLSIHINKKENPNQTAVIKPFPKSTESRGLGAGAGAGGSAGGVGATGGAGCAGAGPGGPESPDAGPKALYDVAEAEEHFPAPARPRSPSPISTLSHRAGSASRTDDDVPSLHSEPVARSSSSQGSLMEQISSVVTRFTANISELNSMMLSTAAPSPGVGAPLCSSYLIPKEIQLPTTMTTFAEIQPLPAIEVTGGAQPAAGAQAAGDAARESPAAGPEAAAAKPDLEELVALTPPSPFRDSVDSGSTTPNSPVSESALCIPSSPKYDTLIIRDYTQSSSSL
# Sequence of Metabotropic glutamate receptor 1 (Homo sapiens) (Q13255 19-1194 limits assumed): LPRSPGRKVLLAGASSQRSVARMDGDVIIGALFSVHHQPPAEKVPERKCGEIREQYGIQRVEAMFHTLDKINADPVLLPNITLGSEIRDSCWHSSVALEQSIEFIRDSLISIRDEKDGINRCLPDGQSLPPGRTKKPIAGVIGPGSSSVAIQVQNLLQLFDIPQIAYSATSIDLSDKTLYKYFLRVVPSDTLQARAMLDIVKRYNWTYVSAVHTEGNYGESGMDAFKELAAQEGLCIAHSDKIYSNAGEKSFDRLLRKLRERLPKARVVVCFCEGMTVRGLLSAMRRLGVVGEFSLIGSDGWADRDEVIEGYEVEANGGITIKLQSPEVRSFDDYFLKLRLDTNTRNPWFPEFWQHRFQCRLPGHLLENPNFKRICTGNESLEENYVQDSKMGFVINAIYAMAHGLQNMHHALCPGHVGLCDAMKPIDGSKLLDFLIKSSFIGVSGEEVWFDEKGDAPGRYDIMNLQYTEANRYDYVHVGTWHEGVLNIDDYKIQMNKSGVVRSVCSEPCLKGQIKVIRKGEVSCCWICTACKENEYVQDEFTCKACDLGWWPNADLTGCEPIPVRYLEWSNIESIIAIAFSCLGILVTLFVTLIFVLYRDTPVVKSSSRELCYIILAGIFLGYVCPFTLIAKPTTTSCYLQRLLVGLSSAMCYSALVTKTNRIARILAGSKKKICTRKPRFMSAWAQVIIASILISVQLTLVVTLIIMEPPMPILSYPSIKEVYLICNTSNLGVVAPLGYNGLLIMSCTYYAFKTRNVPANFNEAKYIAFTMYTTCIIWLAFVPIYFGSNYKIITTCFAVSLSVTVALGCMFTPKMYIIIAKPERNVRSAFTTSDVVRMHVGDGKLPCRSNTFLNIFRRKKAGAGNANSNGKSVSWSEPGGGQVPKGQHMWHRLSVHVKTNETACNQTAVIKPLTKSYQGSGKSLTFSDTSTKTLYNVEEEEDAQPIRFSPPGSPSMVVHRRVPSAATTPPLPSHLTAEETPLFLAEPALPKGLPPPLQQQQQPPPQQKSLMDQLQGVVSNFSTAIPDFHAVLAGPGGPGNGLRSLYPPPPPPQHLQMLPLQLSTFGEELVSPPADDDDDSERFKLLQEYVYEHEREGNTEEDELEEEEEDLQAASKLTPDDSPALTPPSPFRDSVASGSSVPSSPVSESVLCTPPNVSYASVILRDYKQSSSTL
SMILES,K [1],K [2],TIME [3],pKd [4],pEC50 [5],pKi [6],Activity [7],inhibition [8],Activity [9],inhibition [10],Activity [11],inhibition [12],Activity [13],Activity [14],inhibition [15],Activity [16],inhibition [17],Activity [18],inhibition [19],Activity [20],also measured
Cc1ccc(Oc2ccc(-c3ccn4c(CC5CC5)nnc4c3Cl)cc2Cl)c(C)n1,6.2 ×10⁷ /M/min,0.061 min⁻¹,0.272 h,9.00,7.91,8.22,inactive,inactive,inactive,inactive,inactive,inactive,inactive,inactive,inactive,inactive,inactive,inactive,inactive,inactive,inhibition [21]: inactive
Fc1cc(-c2ccn3c(CC4CC4)nnc3c2Cl)ccc1NC1CC1,4.8 ×10⁶ /M/min,0.061 min⁻¹,0.273 h,7.90,7.20,7.99,inactive,inactive,inactive,inactive,inactive,inactive,inactive,inactive,inactive,inactive,inactive,inactive,inactive,inactive,inhibition [21]: inactive
FC(F)(F)c1c(-c2ccc(NC3CCOCC3)c(Cl)c2)ccn2c(CC3CC3)nnc12,1.8 ×10⁷ /M/min,0.067 min⁻¹,0.25 h,8.42,7.73,8.30,–,–,–,–,–,–,–,–,–,–,–,–,–,–,pEC50 [22]: 7.73; Activity [23]: inactive; EC80 [24]: 200 nM
FC(F)(F)c1c(CN2CCC(c3ccccc3)CC2)ccn2c(CC3CC3)nnc12,–,–,–,–,–,–,–,–,–,–,–,–,–,–,–,–,–,–,–,–,Activity (CHO-K1): inactive
N#Cc1c(N2CCC(c3ccccc3)CC2)ccn(CC2CC2)c1=O,1.7 ×10⁶ /M/min,0.09 min⁻¹,0.185 h,7.29,7.10,–,–,–,–,–,–,–,–,–,–,–,–,–,–,–,pKi [25]: 7.58
O[C@H]1CC[C@H](Nc2ccc(-c3ccn4c(CC(F)(F)F)nnc4c3Cl)cc2Cl)CC1,6.7 ×10⁶ /M/min,0.074 min⁻¹,0.227 h,7.97,7.38,8.22,inactive,inactive,inactive,inactive,inactive,inactive,inactive,inactive,inactive,inactive,inactive,inactive,inactive,inactive,inhibition [21]: inactive
